Usually IC50 stands for the concentration that gives 50% inhibition. As usually defined, the EC50 is the concentration that produces a half-maximal response.

The target in assay [1] is T1, Beta-2 adrenergic receptor (Homo sapiens, UniProt P07550). Nature of the assay: Displacement of [3H]dihydroalprenolol from beta2-adrenoceptor after 90 mins by liquid scintillation counting.
Target sequence in this assay (P07550 whole entry): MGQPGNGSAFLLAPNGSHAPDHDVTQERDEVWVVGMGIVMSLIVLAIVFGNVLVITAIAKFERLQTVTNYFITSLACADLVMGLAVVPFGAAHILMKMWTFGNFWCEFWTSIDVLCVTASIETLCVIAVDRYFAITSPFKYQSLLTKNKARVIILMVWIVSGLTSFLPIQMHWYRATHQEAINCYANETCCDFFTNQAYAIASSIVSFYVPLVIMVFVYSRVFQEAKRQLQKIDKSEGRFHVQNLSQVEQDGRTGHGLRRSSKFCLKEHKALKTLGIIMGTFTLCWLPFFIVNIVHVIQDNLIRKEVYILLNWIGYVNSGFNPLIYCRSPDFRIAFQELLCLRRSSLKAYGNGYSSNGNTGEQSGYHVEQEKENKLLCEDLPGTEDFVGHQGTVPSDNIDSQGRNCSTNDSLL
Assay [2] addresses T1, Beta-2 adrenergic receptor. Put plainly: Agonist activity at recombinant human beta2-adrenoceptor expressed in whole cells assessed as cAMP accumulation by homogeneous radioimmunoassay. The assay is classed as functional, cell-based. (In general: Changes in cAMP serve as a functional read-out for many G protein-coupled receptors.)
Target sequence in this assay (P07550 whole entry): as above
Assay [3] addresses T1, Beta-2 adrenergic receptor. Put plainly: Ratio of pEC50 for recombinant human beta2-adrenoceptor expressed in whole cells to pEC50 for beta2-adrenoceptor endogenously expressed in human BEAS-2B cells. The assay is classed as cell-based. An outline of the steps: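 cAMP accumulation was measured by homogeneous radioimmunoassay (Flashplate) in two systems: whole cells overexpressing cloned human β2-adrenoceptor, and BEAS-2B human bronchial epithelial cells with endogenous β2-adrenoceptor. Potency was taken from each, and intrinsic activity from BEAS-2B.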
Target sequence in this assay (P07550 whole entry, looked up): as the sequence (P07550 whole entry) above

Assay [4] deals with T1, Beta-2 adrenergic receptor. Nature of the assay: Agonist activity at beta2-adrenoceptor endogenously expressed in human BEAS-2B cells assessed as cAMP accumulation by homogeneous radioimmunoassay. The assay is classed as functional, cell-based.
Target sequence in this assay (P07550 whole entry): as above
Assay [5] addresses Beta-1 adrenergic receptor (Homo sapiens, UniProt P08588). Put plainly: Agonist activity at recombinant human beta1-adrenoceptor expressed in whole cells assessed as cAMP accumulation by homogeneous radioimmunoassay. The assay is classed as functional, cell-based.
The test system of assay [6] is Cavia porcellus. Nature of the assay: Bronchoprotective activity in Ach-stimulated guinea pig assessed as reduction in pulmonary resistance at 30 ug/mL administered via nebulization measured after 1.5 hrs by head-out plethysmography. The assay is classed as functional, organism-based. In outline:
(§1)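 Guinea pigs dosed by nebulization, with water as control. Pulmonary resistance was measured in anesthetized, spontaneously breathing animals by head-out plethysmography. Bronchoconstriction was induced with increasing intravenous acetylcholine doses. The read-out was PD2, the ACh dose needed to double baseline resistance.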

The species entered for another assay is Homo sapiens. Nature of the assay: Selectivity ratio of pEC50 for recombinant human beta2-adrenoceptor to pEC50 for human beta1-adrenoceptor. In outline:
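Agonist stimulation of cAMP accumulation was measured by homogeneous radioimmunoassay (Flashplate) in whole cells overexpressing cloned human β2- or β1-adrenoceptor. Selectivity was calculated as the ratio of agonist EC50 potencies at the two subtypes.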

Assay [7] deals with Cavia porcellus. Put plainly: Bronchoprotective activity in Ach-stimulated guinea pig assessed as reduction in pulmonary resistance at 30 ug/mL administered via nebulization measured at 48 hrs post-dosing by head-out plethysmography. The assay is classed as functional, organism-based. In outline: as §1
In assay [8] the test system is Cavia porcellus. Put plainly: Bronchoprotective activity in Ach-stimulated guinea pig assessed as reduction in pulmonary resistance at 300 ug/mL administered via nebulization measured after 24 hrs by head-out plethysmography. The assay is classed as functional, organism-based.

Active and inactive are the calls of the source. The rule behind the calls is not given here.

Beta-1 adrenergic receptor, sequence (P08588 whole entry): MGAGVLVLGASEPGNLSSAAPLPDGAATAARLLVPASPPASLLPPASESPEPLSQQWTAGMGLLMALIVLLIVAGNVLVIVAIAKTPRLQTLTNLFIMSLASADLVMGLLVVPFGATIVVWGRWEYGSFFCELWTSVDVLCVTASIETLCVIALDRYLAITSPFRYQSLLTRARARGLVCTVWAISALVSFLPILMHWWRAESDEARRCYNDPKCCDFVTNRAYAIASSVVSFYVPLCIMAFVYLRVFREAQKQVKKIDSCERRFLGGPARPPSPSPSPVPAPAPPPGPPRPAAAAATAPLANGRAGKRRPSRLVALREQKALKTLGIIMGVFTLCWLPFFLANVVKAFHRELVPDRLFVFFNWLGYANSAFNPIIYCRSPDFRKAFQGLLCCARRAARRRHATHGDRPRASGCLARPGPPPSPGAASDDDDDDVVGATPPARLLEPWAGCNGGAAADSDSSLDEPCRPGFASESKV

Consider `OCc1cc(C(O)CNCCc2ccc(NCC(O)c3ccc(O)c(CO)c3)cc2)ccc1O` (configuration not stated), for which, in assay [1], the 50% inhibitory concentration (IC50) is 0.251 µM. Turning to `OCc1cc(C(O)CNCCc2ccc(NCC(O)c3ccc(-c4ccccc4)cc3)cc2)ccc1O` (configuration not stated), the EC50 in assay [2] is 39.8 nM. The same measure, in the same setting: in the case of `COc1ccc(C(O)CNc2ccc(CCNCC(O)c3ccc(O)c(CO)c3)cc2)c(OC)c1` (configuration not stated) it was 39.8 nM; in that of `COc1ccc(OC)c(C(O)CNc2ccc(CCNCC(O)c3ccc(O)c(CO)c3)cc2)c1` (configuration not stated), 6.31 nM.

For the molecule `OCc1cc(C(O)CNCCc2ccc(CCNCC(O)c3ccc(O)c(CO)c3)cc2)ccc1O` (configuration not stated), the IC50 in assay [1] was 100 µM. In the case of `OCc1cc(C(O)CNCCc2ccc(NCC(O)c3ccc4ccccc4c3)cc2)ccc1O` (configuration not stated), the EC50 in [2] was 50.1 nM. As for `OCc1cc(C(O)CNCCc2ccc(NCC(O)c3ccc(Cl)cc3)cc2)ccc1O` (configuration not stated), in assay [2], the EC50 was 1.58 nM.

For the molecule `OCc1cc(C(O)CNCc2ccc(CNCC(O)c3ccc(O)c(CO)c3)cc2)ccc1O` (configuration not stated), the IC50 in [1] was 50.1 µM. Consider `OCc1cc([C@@H](O)CNCCc2ccc(NC[C@@H](O)c3ccccc3)cc2)ccc1O` (mixture of isomers), for which the EC50 was 0.316 nM in assay [2], 3.98 nM in [4] and 251 nM in assay [5]. The Ratio in assay [3] was 10. As for `CN(CC(O)c1ccccc1)c1ccc(CCNCC(O)c2ccc(O)c(CO)c2)cc1` (configuration not stated), the concentration for a half-maximal effect (EC50) in assay [2] is 2 nM. As for `O=c1ccc2c([C@@H](O)CNCCc3ccc(NC[C@H](O)c4ccccc4)cc3)ccc(O)c2[nH]1`, the EC50 in assay [2] was 0.126 nM; in assay [4] it was 1.26 nM. Further, the Ratio in assay [3] was found to be 10. As to `OCc1cc(C(O)CNCCCCCCNCC(O)c2ccc(O)c(CO)c2)ccc1O` (configuration not stated), in [1], the IC50 is 7.94 µM. Turning to `Cc1ccc(C(O)CNc2ccc(CCNCC(O)c3ccc(O)c(CO)c3)cc2)cc1` (configuration not stated), in [2], the 50% effective concentration (EC50) is 2.51 nM. In turn, `OCc1cc(C(O)CNCc2ccc(NCC(O)c3ccc(O)c(CO)c3)cc2)ccc1O` (configuration not stated) gave an IC50 in assay [1] of 2 µM. Regarding `OCc1cc(C(O)CNCCc2ccc(OCC(O)c3ccccc3)cc2)ccc1O` (configuration not stated), the EC50 in [2] was 0.398 nM. Still for that read-out and setting: as for `Nc1c(Cl)cc([C@@H](O)CNCCc2ccc(NC[C@H](O)c3ccccc3)cc2)cc1Cl`, the figure is 0.398 nM. In turn, `OC(CNCCc1ccc(NCC(O)c2ccccc2)cc1)c1ccccc1` (configuration not stated) had an IC50 in assay [1] of 0.251 µM. For the molecule `O=CNc1cc([C@@H](O)CNCCc2ccc(NC[C@H](O)c3ccccc3)cc2)ccc1O` [MILVETEROL], the EC50 in assay [2] was 0.0631 nM; in [4], 0.501 nM; in assay [5], 25.1 nM. In addition, the Ratio in assay [3] was 10; in the assay filed under Homo sapiens, over 300. The result in the assay on Cavia porcellus [6] and in the assay with Cavia porcellus [7] was Active. For `CC(C)(C)c1ccc(C(O)CNc2ccc(CCNCC(O)c3ccc(O)c(CO)c3)cc2)cc1` (configuration not stated), the EC50 in assay [2] was 50.1 nM. With `OCc1cc([C@@H](O)CNCCc2ccc(NC[C@H](O)c3ccccc3)cc2)ccc1O`, the EC50 is 0.1 nM in [2], 1.26 nM in assay [4] and 251 nM in assay [5]. Further, the Ratio is 10 in [3] and over 300 in the assay listed under Homo sapiens. The result with Cavia porcellus [6] was Active. Further, the result in the assay with Cavia porcellus [7] was inactive. `OCc1cc(C(O)CNC2Cc3ccc(NCC(O)c4ccccc4)cc3C2)ccc1O` (configuration not stated): the EC50 in assay [2] is 5.01 nM. As to `OCc1cc(C(O)CNCCc2ccc(NCC(O)c3ccccc3)cc2)ccc1O` (configuration not stated), in [2], the EC50 is 0.316 nM. In assay [1], this molecule showed an IC50 of 0.0398 µM. In the case of `CC(C)CCc1ccc(C(O)CNc2ccc(CCNCC(O)c3ccc(O)c(CO)c3)cc2)cc1` (configuration not stated), in assay [2], the EC50 is 63.1 nM.

For the molecule `OCc1cc(C(O)CNCCCCCCOCCCCc2ccccc2)ccc1O` (configuration not stated), the result with Cavia porcellus [8] was Active. In addition, in the assay on Cavia porcellus [7], the result was inactive. For `OCc1cc(C(O)CNCCc2ccc(NCC(O)c3ccc(O)cc3)cc2)ccc1O` (configuration not stated), the EC50 in assay [2] is 7.94 nM. `CC(C)(CNCC(O)c1ccc(O)c(CO)c1)CNCC(O)c1ccc(O)c(CO)c1` (configuration not stated): in assay [1], the IC50 was 251 µM.

On to `OCc1cc(C(O)CNCCCCNCC(O)c2ccc(O)c(CO)c2)ccc1O` (configuration not stated), for which, in [1], the IC50 was 10 µM. Take `OCc1cc(C(O)CNCCc2ccc(NCC(O)c3ccc(F)cc3)cc2)ccc1O` (configuration not stated): the EC50 in [2] is 2 nM. On to `OCc1cc(C(O)CN[C@H]2CC[C@H](NCC(O)c3ccc(O)c(CO)c3)CC2)ccc1O` (some centres not stated), for which the IC50 in assay [1] was 5.01 µM. On to `CC(C)(Cc1ccc(NCC(O)c2ccccc2)cc1)NCC(O)c1ccc(O)c(CO)c1` (configuration not stated), for which, in assay [2], the EC50 is 0.316 nM. `OCc1cc(C(O)CNCc2cccc(CNCC(O)c3ccc(O)c(CO)c3)c2)ccc1O` (configuration not stated) gave an IC50 in assay [1] of 20 µM. As to `OCc1cc(C(O)CNC2CCC(CC3CCC(NCC(O)c4ccc(O)c(CO)c4)CC3)CC2)ccc1O` (configuration not stated), the IC50 in [1] was 20 µM.

The molecule `OCc1cc(C(O)CNCC2CCCC(CNCC(O)c3ccc(O)c(CO)c3)C2)ccc1O` (configuration not stated) showed an IC50 in assay [1] of 10 µM.

For the origin of these results see ChEMBL document CHEMBL1938358, “A multivalent approach to the discovery of long-acting β(2)-adrenoceptor agonists for the treatment of asthma and COPD” (Bioorg Med Chem Lett, 2012).
